ChEMBL document CHEMBL4689842, “EUbOPEN Chemogenomics Library wave 1” (2021)

Tested on: Fibroblast
Test: Multiplex assay against human fibroblast
Format: toxicity, cell-based
How it was run: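 On a CQ1 microscope at 37°C and 5% CO2, live cells were imaged after compound addition. They had been stained at seeding with Hoechst33342, BioTracker Green Microtubule Cytoskeleton Dye, MitoTracker Red and Annexin V Alexa Fluor 680. CellPathfinder machine-learning gating assigned cells to Hoechst high-intensity objects or normal cells, normal cells to healthy, pyknosed or fragmented nuclei, and pyknosed cells to mitotic or apoptotic. Tubulin, mitochondrial-mass and membrane-permeability phenotypes are per cents of healthy-nucleus cells.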

[1] = 12 h, 1 µM, compound concentration 1 uM, replicate 1
[2] = 12 h, 1 µM, compound concentration 1 uM, replicate 2
[3] = 12 h, 10 µM, compound concentration 10 uM, replicate 1
[4] = 12 h, 10 µM, compound concentration 10 uM, replicate 2
[5] = 24 h, 1 µM, compound concentration 1 uM, replicate 1
[6] = 24 h, 1 µM, compound concentration 1 uM, replicate 2
[7] = 24 h, 10 µM, compound concentration 10 uM, replicate 1
[8] = 24 h, 10 µM, compound concentration 10 uM, replicate 2
[9] = 48 h, 1 µM, compound concentration 1 uM, replicate 1
[10] = 48 h, 1 µM, compound concentration 1 uM, replicate 2
[11] = 48 h, 10 µM, compound concentration 10 uM, replicate 1
[12] = 48 h, 10 µM, compound concentration 10 uM, replicate 2

CCCS(=O)(=O)c1nc(NC2CC2)cc(-c2ccc3c(ccn3C3CC(C)(C)NC(C)(C)C3)c2)n1
Population Apoptotic (%) [1]: 41% | Population Fragmented Nuclei (%) [1]: 27% | Population Healthy Nuclei (%) [1]: 42% | Population Hoechst High Intensity Objects (%) [1]: 11% | Population Membrane Permeable-Phenotype (%) [1]: 22% | Population Mitochondria Different-Phenotype (%) [1]: 0% | Population Mitotic Cells (%) [1]: 58% | Population Normal (%) [1]: 88% | Population Pyknosed Nuclei (%) [1]: 30% | Population Tubulin-Different-Phenotype (%) [1]: 35% | Total Cell Count [1]: 107 | Population Apoptotic (%) [2]: 38% | Population Fragmented Nuclei (%) [2]: 14% | Population Healthy Nuclei (%) [2]: 71% | Population Hoechst High Intensity Objects (%) [2]: 5% | Population Membrane Permeable-Phenotype (%) [2]: 5% | Population Mitochondria Different-Phenotype (%) [2]: 41% | Population Mitotic Cells (%) [2]: 61% | Population Normal (%) [2]: 94% | Population Pyknosed Nuclei (%) [2]: 13% | Population Tubulin-Different-Phenotype (%) [2]: 29% | Total Cell Count [2]: 1044 | Population Apoptotic (%) [3]: 71% | Population Fragmented Nuclei (%) [3]: 42% | Population Healthy Nuclei (%) [3]: 4% | Population Hoechst High Intensity Objects (%) [3]: 10% | Population Membrane Permeable-Phenotype (%) [3]: 60% | Population Mitochondria Different-Phenotype (%) [3]: 0% | Population Mitotic Cells (%) [3]: 28% | Population Normal (%) [3]: 89% | Population Pyknosed Nuclei (%) [3]: 53% | Population Tubulin-Different-Phenotype (%) [3]: 40% | Total Cell Count [3]: 124 | Population Apoptotic (%) [4]: 92% | Population Fragmented Nuclei (%) [4]: 75% | Population Hoechst High Intensity Objects (%) [4]: 7% | Population Membrane Permeable-Phenotype (%) [4]: 100% | Population Mitochondria Different-Phenotype (%) [4]: 38% | Population Mitotic Cells (%) [4]: 7% | Population Normal (%) [4]: 92% | Population Pyknosed Nuclei (%) [4]: 19% | Population Tubulin-Different-Phenotype (%) [4]: 84% | Total Cell Count [4]: 101 | Population Apoptotic (%) [5]: 42% | Population Fragmented Nuclei (%) [5]: 33% | Population Healthy Nuclei (%) [5]: 39% | Population Hoechst High Intensity Objects (%) [5]: 15% | Population Membrane Permeable-Phenotype (%) [5]: 23% | Population Mitochondria Different-Phenotype (%) [5]: 13% | Population Mitotic Cells (%) [5]: 57% | Population Normal (%) [5]: 84% | Population Pyknosed Nuclei (%) [5]: 27% | Population Tubulin-Different-Phenotype (%) [5]: 39% | Total Cell Count [5]: 114 | Population Apoptotic (%) [6]: 22% | Population Fragmented Nuclei (%) [6]: 15% | Population Healthy Nuclei (%) [6]: 66% | Population Hoechst High Intensity Objects (%) [6]: 5% | Population Membrane Permeable-Phenotype (%) [6]: 10% | Population Mitochondria Different-Phenotype (%) [6]: 21% | Population Mitotic Cells (%) [6]: 77% | Population Normal (%) [6]: 94% | Population Pyknosed Nuclei (%) [6]: 18% | Population Tubulin-Different-Phenotype (%) [6]: 29% | Total Cell Count [6]: 1113 | Population Apoptotic (%) [7]: 76% | Population Fragmented Nuclei (%) [7]: 38% | Population Healthy Nuclei (%) [7]: 11% | Population Hoechst High Intensity Objects (%) [7]: 19% | Population Membrane Permeable-Phenotype (%) [7]: 63% | Population Mitochondria Different-Phenotype (%) [7]: 0% | Population Mitotic Cells (%) [7]: 24% | Population Normal (%) [7]: 80% | Population Pyknosed Nuclei (%) [7]: 50% | Population Tubulin-Different-Phenotype (%) [7]: 54% | Total Cell Count [7]: 123 | Population Apoptotic (%) [8]: 90% | Population Fragmented Nuclei (%) [8]: 73% | Population Healthy Nuclei (%) [8]: 10% | Population Hoechst High Intensity Objects (%) [8]: 7% | Population Membrane Permeable-Phenotype (%) [8]: 96% | Population Mitochondria Different-Phenotype (%) [8]: 75% | Population Mitotic Cells (%) [8]: 10% | Population Normal (%) [8]: 92% | Population Pyknosed Nuclei (%) [8]: 15% | Population Tubulin-Different-Phenotype (%) [8]: 96% | Total Cell Count [8]: 104 | Population Apoptotic (%) [9]: 58% | Population Fragmented Nuclei (%) [9]: 34% | Population Healthy Nuclei (%) [9]: 36% | Population Hoechst High Intensity Objects (%) [9]: 20% | Population Membrane Permeable-Phenotype (%) [9]: 16% | Population Mitochondria Different-Phenotype (%) [9]: 10% | Population Mitotic Cells (%) [9]: 41% | Population Normal (%) [9]: 79% | Population Pyknosed Nuclei (%) [9]: 28% | Population Tubulin-Different-Phenotype (%) [9]: 60% | Total Cell Count [9]: 105 | Population Apoptotic (%) [10]: 75% | Population Fragmented Nuclei (%) [10]: 46% | Population Healthy Nuclei (%) [10]: 49% | Population Hoechst High Intensity Objects (%) [10]: 8% | Population Membrane Permeable-Phenotype (%) [10]: 26% | Population Mitochondria Different-Phenotype (%) [10]: 12% | Population Mitotic Cells (%) [10]: 25% | Population Normal (%) [10]: 91% | Population Pyknosed Nuclei (%) [10]: 3% | Population Tubulin-Different-Phenotype (%) [10]: 46% | Total Cell Count [10]: 110 | Population Apoptotic (%) [11]: 76% | Population Fragmented Nuclei (%) [11]: 59% | Population Healthy Nuclei (%) [11]: 25% | Population Hoechst High Intensity Objects (%) [11]: 39% | Population Membrane Permeable-Phenotype (%) [11]: 76% | Population Mitochondria Different-Phenotype (%) [11]: 4% | Population Mitotic Cells (%) [11]: 23% | Population Normal (%) [11]: 60% | Population Pyknosed Nuclei (%) [11]: 15% | Population Tubulin-Different-Phenotype (%) [11]: 61% | Total Cell Count [11]: 137 | Population Apoptotic (%) [12]: 75% | Population Fragmented Nuclei (%) [12]: 78% | Population Healthy Nuclei (%) [12]: 15% | Population Hoechst High Intensity Objects (%) [12]: 37% | Population Membrane Permeable-Phenotype (%) [12]: 33% | Population Mitochondria Different-Phenotype (%) [12]: 9% | Population Mitotic Cells (%) [12]: 25% | Population Normal (%) [12]: 62% | Population Pyknosed Nuclei (%) [12]: 5% | Population Tubulin-Different-Phenotype (%) [12]: 42% | Total Cell Count [12]: 215
